Results: ChEMBL document CHEMBL5634114, “Galantamine-memantine hybrids for Alzheimer's disease: The influence of linker rigidity in biological activity and pharmacokinetic properties” (Eur J Med Chem, 2023)
Converted amounts (≈) assume the structure as drawn.

Columns and labels:
Rattus norvegicus = organism: Rattus norvegicus; assay: Selectivity index, ratio of IC50 for NMDA/glycine-activated rat GluN1/Glu2A expressed in xenopus laevis oocytes to IC50 for NMDA/glycine-activated rat GluN1/Glu2B expressed in xenopus laevis oocytes; assay type: cell-based
Outline: (§1)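 Xenopus oocytes (stage IV–V) were injected with GluN1 plus GluN2A or GluN1 plus GluN2B cRNA (1:1) and kept 3–4 days at 18 °C. Two-electrode voltage clamp was run in saline with 2 mM CaCl2, pH 7.5. Currents were evoked by 100 µM NMDA plus 10 µM glycine, with compound co-applied at 0.01–100 µM in 10-fold steps. […] The selectivity index is the GluN1/2A IC50 divided by the GluN1/2B IC50.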

[1] = Metabolic stability in mouse plasma assessed as half life at 2 uM incubated for 2 hrs by LC-MS/MS analysis; assay type: ADME, cell-free
Outline: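 Compound at 2 µM final (0.5% DMSO) in prewarmed mouse plasma at 37 °C. Samples taken at 0, 5, 15, 30, 60 and 120 min were quenched in cold CH3CN with internal standard, centrifuged, diluted with water and analyzed by LC-MS/MS (MRM, positive ESI). Half-life calculated from the time course.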

[2] = Drug concentration in brain of in CD-1 mouse at 3 mg/kg, iv measured for 30 mins; assay type: ADME, organism-based; conditions: read-out: Ct
Outline: (§2)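 Male CD1 mice dosed IV at 3 mg/kg in PEG400/Tween 80/saline 10/10/80. Three mice per time point. Whole brains were homogenized in 4 vol PBS:protease inhibitor (100:1), extracted with cold CH3CN plus internal standard and measured by LC-MS/MS (MRM) against a 1 nM–10 µM calibration in naïve brain homogenate. Levels were normalized per 100 mg brain/mL, with protein content checked by BCA.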

[3] = Aqueous kinetic solubility in PBS at 250 uM incubated for 24 hrs […]; assay type: physicochemical; conditions: read-out: Kinetic_solubility
[4] = Drug concentration in brain of in CD-1 mouse at 3 mg/kg, iv measured for 120 mins; assay type: ADME, organism-based; conditions: read-out: Ct; outline: as §2
[5] = Metabolic stability in mouse liver microsomes assessed as half life at 5 uM preincubated for 15 mins followed by NADPH/G6P/G6PDH measured for 1 hr by LC-MS/MS analysis; assay type: ADME, Microsome; conditions: time 75 min
Outline: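 Mouse liver microsomes with compound at 5 µM final (0.1% DMSO) in 0.1 M Tris-HCl pH 7.5, preincubated 15 min at 37 °C. NADPH, G6P, G6PDH and MgCl2 were then added and incubation continued for 1 h. Samples at 0, 5, 15, 30 and 60 min were quenched in cold CH3CN with internal standard and analyzed by LC-MS/MS. A no-cofactor microsome control was run at 0 and 60 min.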

[6] = Volume of distribution in CD-1 mouse at 3 mg/kg, iv measured for 240 mins; assay type: ADME, organism-based; conditions: in vivo
Outline: (§3)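 Male CD1 mice (22–24 g) dosed IV at 3 mg/kg in PEG400/Tween 80/saline 10/10/80 v/v. Three animals per time point. Blood taken at 0, 5, 30, 60, 120 and 240 min. Plasma extracted with cold CH3CN plus internal standard and quantified by LC-MS/MS (MRM) against a 1 nM–10 µM calibration curve in blank plasma. Parameters were obtained by fitting the plasma concentration–time profile.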

Cholinesterase = Cholinesterase (Homo sapiens, UniProt P06276); assay: Inhibition of human serum BChE using butyrylthiocholine as substrate preincubated for 20 mins followed by substrate addition measured for 3 mins by Ellman's method; assay type: cell-free
Sequence of Cholinesterase (P06276 whole entry): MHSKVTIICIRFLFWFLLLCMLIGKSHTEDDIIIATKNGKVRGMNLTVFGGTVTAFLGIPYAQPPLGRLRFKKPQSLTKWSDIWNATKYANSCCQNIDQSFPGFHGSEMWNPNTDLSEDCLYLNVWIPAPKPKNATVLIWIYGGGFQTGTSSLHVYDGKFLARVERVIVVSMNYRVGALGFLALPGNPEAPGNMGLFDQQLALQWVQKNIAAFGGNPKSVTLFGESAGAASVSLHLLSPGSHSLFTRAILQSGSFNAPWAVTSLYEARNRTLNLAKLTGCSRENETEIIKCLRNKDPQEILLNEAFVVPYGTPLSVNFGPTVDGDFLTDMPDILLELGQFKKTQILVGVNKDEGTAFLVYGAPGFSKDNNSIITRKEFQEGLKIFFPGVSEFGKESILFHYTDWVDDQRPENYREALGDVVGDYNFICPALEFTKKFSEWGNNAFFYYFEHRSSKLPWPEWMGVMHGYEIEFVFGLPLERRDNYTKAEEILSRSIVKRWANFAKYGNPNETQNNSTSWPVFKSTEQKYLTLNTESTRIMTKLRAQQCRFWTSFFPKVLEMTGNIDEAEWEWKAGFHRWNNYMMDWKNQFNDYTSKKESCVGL
Outline: (§4)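 Ellman assay at 37 °C in 0.1 M phosphate buffer pH 8.0 with 340 µM DTNB and 0.02 U/mL enzyme (recombinant human AChE or human serum BChE). Inhibitor at increasing concentrations was preincubated with enzyme for 20 min before adding 550 µM acetylthiocholine (AChE) or butyrylthiocholine (BChE). Absorbance at 412 nm was monitored for 3 min, with a blank lacking enzyme. Triplicates; IC50 from log concentration–inhibition curves; at least two experiments.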

[7] = Cmax in CD-1 mouse at 3 mg/kg, iv measured for 240 mins; assay type: ADME, organism-based; conditions: in vivo; outline: as §3
[8] = Tmax in CD-1 mouse at 3 mg/kg, iv measured for 240 mins; assay type: ADME, organism-based; conditions: in vivo; outline: as §3
[9] = AUC in CD-1 mouse at 3 mg/kg, iv measured for 240 mins; assay type: ADME, organism-based; conditions: in vivo; outline: as §3
[10] = Half life in CD-1 mouse at 3 mg/kg, iv measured for 240 mins; assay type: ADME, organism-based; conditions: in vivo; outline: as §3
[11] = Metabolic stability in mouse liver microsomes assessed as half life at 5 uM preincubated for 15 mins followed by UDPGA/D-saccharic acid lactone measured for 1 hr by LC-MS/MS analysis; assay type: ADME, Microsome; conditions: time 75 min
Outline: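 Mouse liver microsomes with alamethicin and compound at 5 µM final (0.1% DMSO) in 0.1 M Tris-HCl pH 7.5, preincubated 15 min at 37 °C. UDPGA, p-saccharic acid lactone and MgCl2 were then added and incubation continued for 1 h. Samples at 0, 5, 15, 30 and 60 min were quenched in cold CH3CN with internal standard and analyzed by LC-MS/MS. A no-cofactor control was run at 0 and 60 min.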

[12] = target: Glutamate NMDA receptor; Grin1/Grin2b (Rattus norvegicus, UniProt P35439+Q00960); assay: Inhibition of NMDA/glycine-activated rat GluN1/Glu2B expressed in xenopus laevis oocytes at -75 mV holding potential by voltage clamp method; assay type: cell-based, Oocyte; outline: as §1
Sequence of Glutamate NMDA receptor; Grin1/Grin2b (Q00960 whole entry, other chains not shown): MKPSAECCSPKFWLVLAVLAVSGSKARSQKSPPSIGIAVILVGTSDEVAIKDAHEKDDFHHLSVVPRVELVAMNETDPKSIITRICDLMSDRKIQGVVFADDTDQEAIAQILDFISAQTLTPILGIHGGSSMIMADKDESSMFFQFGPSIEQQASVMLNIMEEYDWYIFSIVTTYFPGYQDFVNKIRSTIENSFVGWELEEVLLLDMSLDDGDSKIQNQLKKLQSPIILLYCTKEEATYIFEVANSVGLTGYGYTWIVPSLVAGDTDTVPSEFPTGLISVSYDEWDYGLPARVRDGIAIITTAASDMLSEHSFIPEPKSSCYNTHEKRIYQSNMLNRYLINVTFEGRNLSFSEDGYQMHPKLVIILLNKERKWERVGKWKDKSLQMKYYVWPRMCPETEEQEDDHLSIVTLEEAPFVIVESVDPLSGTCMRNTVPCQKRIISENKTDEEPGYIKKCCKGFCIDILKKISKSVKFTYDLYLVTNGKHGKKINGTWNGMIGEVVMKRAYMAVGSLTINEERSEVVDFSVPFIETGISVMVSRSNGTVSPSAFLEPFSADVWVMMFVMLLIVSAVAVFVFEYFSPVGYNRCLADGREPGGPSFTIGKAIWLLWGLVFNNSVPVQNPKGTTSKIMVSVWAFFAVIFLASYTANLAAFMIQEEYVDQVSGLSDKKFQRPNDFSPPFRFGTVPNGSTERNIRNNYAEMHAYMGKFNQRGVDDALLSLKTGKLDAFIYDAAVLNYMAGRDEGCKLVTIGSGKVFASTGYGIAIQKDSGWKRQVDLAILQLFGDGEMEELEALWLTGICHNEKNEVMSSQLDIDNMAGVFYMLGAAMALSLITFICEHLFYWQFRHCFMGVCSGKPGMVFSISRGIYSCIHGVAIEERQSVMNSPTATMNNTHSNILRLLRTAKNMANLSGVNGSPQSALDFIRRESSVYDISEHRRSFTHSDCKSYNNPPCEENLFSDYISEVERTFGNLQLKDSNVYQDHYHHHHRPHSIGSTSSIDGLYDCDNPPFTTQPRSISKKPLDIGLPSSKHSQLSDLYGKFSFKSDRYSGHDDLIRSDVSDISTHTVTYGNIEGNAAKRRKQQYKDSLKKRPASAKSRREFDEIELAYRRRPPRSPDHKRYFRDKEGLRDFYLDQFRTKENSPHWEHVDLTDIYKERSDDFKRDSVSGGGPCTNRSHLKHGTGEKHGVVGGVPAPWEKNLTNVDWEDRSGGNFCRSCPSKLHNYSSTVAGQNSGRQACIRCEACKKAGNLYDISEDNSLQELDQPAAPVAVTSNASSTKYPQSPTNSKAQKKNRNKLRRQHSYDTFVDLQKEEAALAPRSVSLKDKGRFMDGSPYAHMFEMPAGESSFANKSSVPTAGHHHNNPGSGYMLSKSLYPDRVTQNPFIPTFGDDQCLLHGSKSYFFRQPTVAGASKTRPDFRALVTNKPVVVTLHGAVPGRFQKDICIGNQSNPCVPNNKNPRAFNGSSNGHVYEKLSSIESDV

[13] = Drug concentration in brain of in CD-1 mouse at 3 mg/kg, iv measured for 60 mins; assay type: ADME, organism-based; conditions: read-out: Ct; outline: as §2
[14] = target: Glutamate NMDA receptor; Grin1/Grin2a (Rattus norvegicus, UniProt P35439+Q00959); assay: Inhibition of NMDA/glycine-activated rat GluN1/Glu2A expressed in xenopus laevis oocytes at -75 mV holding potential by voltage clamp method; assay type: cell-based, Oocyte; outline: as §1
Sequence of Glutamate NMDA receptor; Grin1/Grin2a (Q00959 whole entry, other chains not shown): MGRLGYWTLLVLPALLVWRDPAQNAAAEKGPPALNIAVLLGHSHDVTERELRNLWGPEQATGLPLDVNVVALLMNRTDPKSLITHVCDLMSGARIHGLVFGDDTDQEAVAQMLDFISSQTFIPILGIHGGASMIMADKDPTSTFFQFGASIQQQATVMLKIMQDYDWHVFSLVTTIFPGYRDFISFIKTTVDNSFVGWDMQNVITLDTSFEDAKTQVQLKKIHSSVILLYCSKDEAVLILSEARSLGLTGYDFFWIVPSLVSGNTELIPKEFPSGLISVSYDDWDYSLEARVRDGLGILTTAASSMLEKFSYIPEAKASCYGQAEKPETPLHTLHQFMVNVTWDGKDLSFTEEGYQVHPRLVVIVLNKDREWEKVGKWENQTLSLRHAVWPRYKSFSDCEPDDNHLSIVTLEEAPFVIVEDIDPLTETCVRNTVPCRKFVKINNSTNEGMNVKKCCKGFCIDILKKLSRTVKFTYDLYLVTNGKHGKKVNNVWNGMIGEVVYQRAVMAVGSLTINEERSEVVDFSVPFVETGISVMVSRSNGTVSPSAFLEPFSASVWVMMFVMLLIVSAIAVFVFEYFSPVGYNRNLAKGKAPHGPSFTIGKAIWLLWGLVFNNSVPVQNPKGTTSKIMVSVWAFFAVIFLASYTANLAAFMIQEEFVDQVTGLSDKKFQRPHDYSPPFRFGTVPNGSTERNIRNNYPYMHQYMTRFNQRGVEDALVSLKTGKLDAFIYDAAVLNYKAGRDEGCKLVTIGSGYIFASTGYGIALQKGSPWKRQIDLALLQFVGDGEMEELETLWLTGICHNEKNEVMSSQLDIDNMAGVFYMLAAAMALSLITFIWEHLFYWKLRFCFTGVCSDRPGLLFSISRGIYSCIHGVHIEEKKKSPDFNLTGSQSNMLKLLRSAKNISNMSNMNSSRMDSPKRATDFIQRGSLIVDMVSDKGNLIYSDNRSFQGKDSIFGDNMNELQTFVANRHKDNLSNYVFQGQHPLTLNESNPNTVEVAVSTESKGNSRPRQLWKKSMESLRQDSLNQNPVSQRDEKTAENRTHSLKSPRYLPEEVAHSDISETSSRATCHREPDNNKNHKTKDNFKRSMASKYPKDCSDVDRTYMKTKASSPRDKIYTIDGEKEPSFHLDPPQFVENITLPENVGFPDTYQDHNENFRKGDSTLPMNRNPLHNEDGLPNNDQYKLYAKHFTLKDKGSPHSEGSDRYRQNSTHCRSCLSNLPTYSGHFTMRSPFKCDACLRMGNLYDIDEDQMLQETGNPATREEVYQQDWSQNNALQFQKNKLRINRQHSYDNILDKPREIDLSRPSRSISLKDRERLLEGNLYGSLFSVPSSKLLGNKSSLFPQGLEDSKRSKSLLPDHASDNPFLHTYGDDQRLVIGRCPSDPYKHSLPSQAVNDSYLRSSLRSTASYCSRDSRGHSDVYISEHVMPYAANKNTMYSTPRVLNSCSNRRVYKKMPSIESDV

[15] = Drug concentration in brain of in CD-1 mouse at 3 mg/kg, iv measured for 240 mins; assay type: ADME, organism-based; conditions: read-out: Ct; outline: as §2
[16] = Clearance in CD-1 mouse at 3 mg/kg, iv measured for 240 mins; assay type: ADME, organism-based; conditions: in vivo; outline: as §3
Acetylcholinesterase = Acetylcholinesterase (Homo sapiens, UniProt P22303); assay: Inhibition of recombinant human AChE using acetylthiocholine as substrate preincubated for 20 mins followed by substrate addition measured for 3 mins by Ellman's method; outline: as §4
Sequence of Acetylcholinesterase (P22303 whole entry): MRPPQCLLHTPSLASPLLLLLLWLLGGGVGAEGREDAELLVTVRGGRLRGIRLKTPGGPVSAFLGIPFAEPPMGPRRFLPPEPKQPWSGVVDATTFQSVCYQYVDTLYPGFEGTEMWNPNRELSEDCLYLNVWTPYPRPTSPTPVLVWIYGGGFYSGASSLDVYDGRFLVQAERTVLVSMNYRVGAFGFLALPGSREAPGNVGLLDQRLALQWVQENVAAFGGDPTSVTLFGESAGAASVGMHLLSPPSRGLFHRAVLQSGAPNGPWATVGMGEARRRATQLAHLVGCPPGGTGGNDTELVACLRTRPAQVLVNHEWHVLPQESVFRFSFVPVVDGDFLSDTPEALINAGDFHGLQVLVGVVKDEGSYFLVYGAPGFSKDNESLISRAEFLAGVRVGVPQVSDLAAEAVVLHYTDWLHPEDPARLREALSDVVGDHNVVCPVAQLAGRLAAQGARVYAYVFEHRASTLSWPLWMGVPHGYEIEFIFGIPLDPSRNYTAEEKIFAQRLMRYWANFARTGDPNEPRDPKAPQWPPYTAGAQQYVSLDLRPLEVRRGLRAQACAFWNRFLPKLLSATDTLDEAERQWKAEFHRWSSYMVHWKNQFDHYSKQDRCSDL

| SMILES | Ratio IC50 (Rattus norvegicus) | half-life at 2 µM [1] [h] | concentration at 0.5 h [2] [ng/g] | solubility kinetic at 24 h, 250 µM [3] [µM] | concentration at 2 h [4] [ng/g] | half-life at 5 µM [5] [h] | Vd [6] [L/kg] | IC50 (Cholinesterase) [µM] | Cmax [7] [µg/mL] | Tmax [8] [min] | AUC at 4 h [9] [µg·h/mL] | half-life [10] [h] | half-life at 5 µM [11] [h] | IC50 [12] [µM] | concentration at 1 h [13] [ng/g] | IC50 [14] [µM] | concentration at 4 h [15] [ng/g] | clearance [16] [L/h/kg] | IC50 (Acetylcholinesterase) [µM] |
| --- | --- | --- | --- | --- | --- | --- | --- | --- | --- | --- | --- | --- | --- | --- | --- | --- | --- | --- | --- |
| COc1ccc2c3c1O[C@H]1C[C@@H](O)C=C[C@@]31CCN(C/C=C/CNC13CC4CC(C)(CC(C)(C4)C1)C3)C2 | 11 | > 2 | 281 | 237 (≈ 120 µg/mL) | 243 | 0.75 | 19 | 0.421 | 0.202 | 5 | 0.28 | 1.37 | > 1 | 1.32 | 256 | 14.5 | 96 | 9.66 | 0.115 |
| COc1ccc2c3c1O[C@H]1C[C@@H](O)C=C[C@@]31CCN(CCCCNC13CC4CC(C)(CC(C)(C4)C1)C3)C2 | 4 | 1.62 | 95 | 242 (≈ 123 µg/mL) | 70 | > 1 | 78 | 1.77 | 0.208 | 5 | 0.29 | 20.8 | > 1 | 1.45 | 115 | 5.74 | 310 | 2.58 | 1.13 |
| COc1ccc2c3c1O[C@H]1C[C@@H](O)C=C[C@@]31CCN(CC#CCNC13CC4CC(C)(CC(C)(C4)C1)C3)C2 | 0.75 | > 2 |  | 230 (≈ 116 µg/mL) |  | < 0.0833 |  | 5.08 |  |  |  |  |  | 15.5 |  | 11.6 |  |  | 0.762 |
